Calls of active or inactive are those of the source. The rule behind the calls is not given here.
Experiments:
U138-MG = assay: Antiproliferative activity against human U138 cells overexpressing ANO1 assessed as reduction in cell viability measured after 72 hrs by Celltiter-glo assay; type: functional
Procedure, shortened: (§1)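 5.0×10^3 cells/well seeded, overnight, then compounds added as 1:4 serial dilutions in DMSO; viability read after 72 h with CellTiter-Glo luminescence. GI50 from fitted dose-response curves; triplicate wells, SD from three independent experiments. DMEM for U251 and U138, MEM for U87MG, both with 10% FBS and pen/strep, 37 °C, 5% CO2.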

U-251 [1] = assay: Inhibition of colony formation in human U251 cells at 10 uM incubated for 14 days by crystal violet dye based assay; type: functional; settings: U-251, 336 h, time 14 day
Procedure, shortened: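 Colonies stained 24 h with crystal violet in methanol/formaldehyde/PBS, washed, extracted with 10% acetic acid and read at A570 nm. Compared against DMSO control.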

[2] = biological target: T1, Anoctamin-1 (Homo sapiens) (UniProt Q5XXA6); assay: Induction of ANO1 degradation in human U251 cells at 10 uM incubated for 24 hrs by western blot analysis; type: cell-based; settings: U-251
T1 sequence (whole entry): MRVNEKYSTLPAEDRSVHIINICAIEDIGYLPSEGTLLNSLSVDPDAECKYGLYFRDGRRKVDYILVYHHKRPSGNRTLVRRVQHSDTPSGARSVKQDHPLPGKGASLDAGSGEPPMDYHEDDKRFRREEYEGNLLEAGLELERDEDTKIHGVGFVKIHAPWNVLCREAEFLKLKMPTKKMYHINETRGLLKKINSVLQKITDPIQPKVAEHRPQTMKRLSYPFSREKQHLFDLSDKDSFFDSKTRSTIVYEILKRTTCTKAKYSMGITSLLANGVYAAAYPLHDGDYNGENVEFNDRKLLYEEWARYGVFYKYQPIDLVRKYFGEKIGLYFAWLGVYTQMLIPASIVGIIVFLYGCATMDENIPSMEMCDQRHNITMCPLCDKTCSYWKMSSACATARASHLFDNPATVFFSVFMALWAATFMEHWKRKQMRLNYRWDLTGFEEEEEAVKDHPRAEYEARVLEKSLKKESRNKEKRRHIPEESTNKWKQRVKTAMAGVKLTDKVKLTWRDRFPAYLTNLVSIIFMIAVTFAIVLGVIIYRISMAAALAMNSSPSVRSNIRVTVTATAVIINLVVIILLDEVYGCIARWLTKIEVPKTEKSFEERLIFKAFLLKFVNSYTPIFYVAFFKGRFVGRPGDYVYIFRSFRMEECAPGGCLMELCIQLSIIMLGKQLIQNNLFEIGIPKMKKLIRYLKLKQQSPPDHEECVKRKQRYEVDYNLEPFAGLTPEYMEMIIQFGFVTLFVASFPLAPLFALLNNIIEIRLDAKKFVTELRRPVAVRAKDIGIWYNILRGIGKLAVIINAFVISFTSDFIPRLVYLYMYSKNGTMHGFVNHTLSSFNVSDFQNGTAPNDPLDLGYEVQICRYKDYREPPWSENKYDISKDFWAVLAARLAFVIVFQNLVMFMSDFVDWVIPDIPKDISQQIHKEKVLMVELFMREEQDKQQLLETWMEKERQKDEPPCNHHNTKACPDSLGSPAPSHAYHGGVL
Procedure, shortened: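 U251 cells (5×10^5) treated with 10 μM inhibitor for 24 h. Alternatively, treated 6 h with 10 μM inhibitor, then MG132 (20 μM, a proteasome inhibitor) for a further 18 h. NP40 lysates immunoblotted for ANO1, β-actin as loading control; band densitometry.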

U-251 [3] = assay: Inhibition of anchorage-independent colony formation in human U251 cells incubated for 14 days by crystal violet staining based soft agar colony formation assay; type: functional, cell-based; settings: dose 30-100 µM, time 14.0 day
Procedure, shortened: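 Soft agar assay: 2.0×10^3 U251 cells in complete medium with 0.3% agar over a 0.6% bottom agar layer. Treated with compounds at 1-100 μM for 14 days, 37 °C, 5% CO2. Colonies stained with crystal violet for 24 h, whole wells photographed and colonies counted against DMSO control; n = 3.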

U-251 [4] = assay: Inhibition of cell migration in human U251 cells at 10 uM incubated for 18 hrs by wound healing assay; type: functional
Procedure, shortened: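 U251 monolayer, 2.0×10^5 cells/well, plated overnight, then scratched and washed with PBS. Wound area imaged before and after incubation; migration ratio taken from migrated area. One-way ANOVA.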

[5] = biological target: T1, Anoctamin-1 (Homo sapiens); assay: Inhibition of ANO1 in human U251 cells assessed as inhibition of channel current at 10 uM by patch clamp electrophysiology assay; type: cell-based; settings: U-251
Procedure, shortened: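 Endogenous ANO1 currents recorded by whole-cell patch clamp in U251 cells, room temperature. 1 s ramps from +80 to -80 mV, holding potential -10 mV. CsCl-based pipette with Ca-EGTA-NMDG (pH 7.3) and NaCl-based bath (pH 7.3).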

U-251 [6] = assay: Antiproliferative activity against human U251 cells overexpressing ANO1 assessed as reduction in cell viability measured after 72 hrs by Celltiter-glo assay; type: functional; procedure, shortened: as §1
U-251 [7] = assay: Inhibition of cell invasion in human U251 cells at 10 uM incubated for 48 hrs by Boyden chamber method; type: functional
Procedure, shortened: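 Boyden chamber invasion: U251 cells serum-starved 24 h, then 2.5×10^5 cells seeded in 8-μm ECMatrix-coated transwells. Treated with compound at 1 or 10 μM for 48 h at 37 °C. Invasion ratio from relative fluorescence.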

Structure (SMILES) | GI50 (U138-MG) [µM] | inhibition at 10 µM (U-251 [1]) [%] | Activity [2] | inhibition (U-251 [3]) | inhibition (U-251 [4]) | inhibition [5] [%] | GI50 (U-251 [6]) [µM] | inhibition (U-251 [7]) | inhibition at 10 µM (U-251 [4]) [%] | inhibition at 10 µM (U-251 [7]) [%]
NC(=O)c1c(NC(=S)NC(=O)c2ccc(Cl)cc2)sc2c1CCC2 | 13.2 | 96.4 | Active | Dose-dependent effect | Active | 60 | 12 | Active | – | –
CC(C)(C)C(=O)Nc1sc2c(c1C(N)=O)CCC(C(C)(C)C)C2 (stereo unspecified) | 22.2 | 96.6 | Active | Dose-dependent effect | – | 40 | 12.6 | – | 90 | 90

— ChEMBL document CHEMBL4706565, “Anti-glioma effects of 2-aminothiophene-3-carboxamide derivatives, ANO1 channel blockers” (Eur J Med Chem, 2020)
